Source: paper PMC6210075 (ACS Omega, 2018)

Tests used:
[1] = molecular target: T1, human sEH (Homo sapiens, UniProt P34913); experiment: sEH fluorescent inhibition assay; type: biochemical
T1 sequence (P34913 1-555): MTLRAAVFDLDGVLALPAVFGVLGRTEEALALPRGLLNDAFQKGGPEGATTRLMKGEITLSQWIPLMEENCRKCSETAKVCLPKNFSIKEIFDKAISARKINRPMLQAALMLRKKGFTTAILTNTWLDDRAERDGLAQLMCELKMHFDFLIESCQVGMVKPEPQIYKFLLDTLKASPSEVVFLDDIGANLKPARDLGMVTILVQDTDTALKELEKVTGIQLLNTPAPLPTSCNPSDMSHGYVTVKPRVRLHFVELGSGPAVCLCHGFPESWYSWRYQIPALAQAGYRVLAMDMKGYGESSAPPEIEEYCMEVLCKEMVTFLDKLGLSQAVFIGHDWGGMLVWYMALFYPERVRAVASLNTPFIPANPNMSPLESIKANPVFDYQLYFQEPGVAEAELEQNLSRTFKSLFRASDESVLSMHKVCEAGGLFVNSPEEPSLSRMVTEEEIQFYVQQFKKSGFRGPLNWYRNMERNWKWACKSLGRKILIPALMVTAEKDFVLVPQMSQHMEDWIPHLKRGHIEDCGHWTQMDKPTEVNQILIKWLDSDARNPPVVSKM

[2] = molecular target: T2, human FAAH (Homo sapiens, UniProt O00519); experiment: FAAH fluorescent inhibition assay; type: biochemical
T2 sequence (O00519 1-579): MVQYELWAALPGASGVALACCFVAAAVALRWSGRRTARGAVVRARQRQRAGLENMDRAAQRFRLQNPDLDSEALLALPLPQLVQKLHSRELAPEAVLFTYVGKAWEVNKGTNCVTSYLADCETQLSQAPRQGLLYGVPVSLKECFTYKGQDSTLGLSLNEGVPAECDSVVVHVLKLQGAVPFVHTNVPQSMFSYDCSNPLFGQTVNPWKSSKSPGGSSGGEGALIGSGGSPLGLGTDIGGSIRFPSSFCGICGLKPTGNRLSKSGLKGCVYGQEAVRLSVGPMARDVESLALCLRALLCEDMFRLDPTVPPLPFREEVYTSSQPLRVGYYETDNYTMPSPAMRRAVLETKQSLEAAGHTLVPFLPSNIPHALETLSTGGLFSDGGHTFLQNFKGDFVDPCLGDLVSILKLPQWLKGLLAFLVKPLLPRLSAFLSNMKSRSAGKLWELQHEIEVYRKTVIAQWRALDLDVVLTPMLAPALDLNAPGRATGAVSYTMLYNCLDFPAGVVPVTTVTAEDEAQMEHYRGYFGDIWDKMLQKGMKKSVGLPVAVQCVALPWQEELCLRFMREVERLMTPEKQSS

[3] = molecular target: T3, mouse sEH (Mus musculus, UniProt P34914); experiment: sEH fluorescent inhibition assay, recombinant mouse sEH; type: biochemical
T3 sequence (P34914 1-554): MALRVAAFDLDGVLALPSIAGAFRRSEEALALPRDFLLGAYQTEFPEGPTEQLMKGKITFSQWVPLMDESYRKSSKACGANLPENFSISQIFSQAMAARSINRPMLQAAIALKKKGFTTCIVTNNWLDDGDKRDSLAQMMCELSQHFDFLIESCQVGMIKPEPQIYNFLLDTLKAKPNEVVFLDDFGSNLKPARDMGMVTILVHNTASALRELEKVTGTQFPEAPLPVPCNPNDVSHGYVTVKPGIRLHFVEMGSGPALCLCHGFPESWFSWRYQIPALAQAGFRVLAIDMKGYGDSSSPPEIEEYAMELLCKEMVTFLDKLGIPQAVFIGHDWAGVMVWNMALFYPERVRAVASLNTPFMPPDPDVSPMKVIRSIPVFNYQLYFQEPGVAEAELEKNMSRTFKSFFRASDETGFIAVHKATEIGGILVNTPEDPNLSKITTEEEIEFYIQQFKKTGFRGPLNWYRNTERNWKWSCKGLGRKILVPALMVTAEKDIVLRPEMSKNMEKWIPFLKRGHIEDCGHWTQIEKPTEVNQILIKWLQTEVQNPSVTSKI

[4] = molecular target: T2, human FAAH; experiment: Ki and kinact determination on FAAH; type: biochemical
Summary of the method: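 Crude baculovirus-expressed recombinant FAAH (High Five cell S9 fraction in 50 mM Tris/HCl pH 8.0, 1 mM CHAPS, 10% glycerol). OMP (100 μM final) was mixed with a range of test compound concentrations and held 5 min at 37 °C.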

[5] = molecular target: T4, serine hydrolases (Mus musculus, UniProt O08914); experiment: Activity-based protein profiling; type: biochemical; details: mouse brain tissue homogenate, inhibitor 20 µM
T4 sequence (O08914 1-579): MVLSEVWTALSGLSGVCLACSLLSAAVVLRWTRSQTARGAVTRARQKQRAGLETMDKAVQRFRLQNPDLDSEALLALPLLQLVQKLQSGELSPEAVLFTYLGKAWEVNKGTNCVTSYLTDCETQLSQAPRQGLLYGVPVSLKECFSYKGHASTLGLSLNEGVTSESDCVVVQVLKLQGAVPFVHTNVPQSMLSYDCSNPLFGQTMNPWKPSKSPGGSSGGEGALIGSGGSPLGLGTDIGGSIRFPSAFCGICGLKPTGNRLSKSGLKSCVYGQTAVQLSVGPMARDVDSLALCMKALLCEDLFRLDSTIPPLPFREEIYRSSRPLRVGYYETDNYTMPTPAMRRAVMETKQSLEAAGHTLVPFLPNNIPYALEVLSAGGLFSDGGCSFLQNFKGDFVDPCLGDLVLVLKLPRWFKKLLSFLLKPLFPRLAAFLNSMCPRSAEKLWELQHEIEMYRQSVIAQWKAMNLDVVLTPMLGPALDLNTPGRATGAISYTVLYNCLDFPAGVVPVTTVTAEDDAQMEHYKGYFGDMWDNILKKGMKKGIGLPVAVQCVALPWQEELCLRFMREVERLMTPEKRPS

[6] = test system: serine hydrolases; experiment: Activity-based protein profiling; type: biochemical, mouse; details: mouse liver tissue homogenate, inhibitor 20 µM

difference in potency on sEH ([1]; compared to 11) [fold]	difference in potency on FAAH ([2]; compared to 11) [fold]	kinact [4] [s⁻¹]	kinact/KI [4] [M⁻¹ s⁻¹]	SMILES	IC50 [3] [nM]	Ki [4] [nM]	intensity of the FAAH band (ABPP) [5]	other serine hydrolase bands (ABPP) [6]	IC50 [1] [µM]	IC50 [2] [nM]
< 3	< 3	0.000283	700000	O=C(Nc1ccc(C(F)(F)F)cc1F)N1CCC(Cc2cccc(Oc3ccc(C(F)(F)F)cn3)c2)CC1 [compound 18]	360	24	does not appear to fully inhibit the band corresponding to FAAH	neither 11, 13, 14, 18, nor PF-3845 had any effect on the intensity of other bands	–	–
–	–	–	–	O=C(Nc1cccnc1)N1CCC(Cc2cccc(Oc3ccc(C(F)(F)F)cn3)c2)CC1 [PF-3845, reference compound]	1200	3.5	reduced	neither 11, 13, 14, 18, nor PF-3845 had any effect on the intensity of other bands	12	0.65
